In ChEMBL document CHEMBL1142308, “Synthesis and structure-activity relationships of N-(3-phenylpropyl)-N'-benzylpiperazines: Potent ligands for sigma1 and sigma2 receptors” (Bioorg Med Chem, 2008):
pIC50, pKi: −log10 of the molar value.

Assays:
[1] = molecular target: T1, Sigma non-opioid intracellular receptor 1 (Cavia porcellus, UniProt Q60492); assay: Displacement of [3H](+)-PTZ from sigma1 receptor in Hartley guinea pig brain
[2] = Displacement of [3H]DTG from sigma2 receptor in Hartley guinea pig brain; parameters: species or system Cavia porcellus
[3] = molecular target: Mu-type opioid receptor (Cavia porcellus) (UniProt P97266); assay: Displacement of [3H]DAMGO from mu opioid receptor in guinea pig brain; parameters: concentration or dose not given beside the values
Chain of Mu-type opioid receptor (Cavia porcellus) (P97266 whole entry): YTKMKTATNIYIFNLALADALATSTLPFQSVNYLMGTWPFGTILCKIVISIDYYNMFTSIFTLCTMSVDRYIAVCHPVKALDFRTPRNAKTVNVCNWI
Summary of the method: (§1)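 Brain membranes came from guinea pig for mu and kappa and from mouse for delta. Radioligands were [3H]DAMGO (mu), [3H]NTI (delta) and [3H]U69,593 (kappa). The read-out is percent displacement of radioligand binding at a single concentration of 1–2 of test compound.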

Cavia porcellus = species: Cavia porcellus; assay: Ratio of Ki for sigma2 receptor in Hartley guinea pig brain to Ki for sigma1 receptor in Hartley guinea pig brain
Summary of the method: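 Selectivity is expressed as the sigma2/sigma1 Ki ratio. The sigma1 Ki comes from [3H](+)-pentazocine displacement and the sigma2 Ki from [3H]DTG displacement, both in guinea pig brain. Each Ki is from Cheng-Prusoff, using Kd 2.3 nM and 23.9 nM respectively, with duplicates repeated 3–6 times.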

[4] = molecular target: Delta-type opioid receptor (Mus musculus) (UniProt P32300); assay: Displacement of [3H]NTI from delta opioid receptor in mouse brain; assay type: tissue-based; parameters: concentration or dose not given beside the values; summary of the method: as §1
Chain of Delta-type opioid receptor (Mus musculus) (P32300 whole entry): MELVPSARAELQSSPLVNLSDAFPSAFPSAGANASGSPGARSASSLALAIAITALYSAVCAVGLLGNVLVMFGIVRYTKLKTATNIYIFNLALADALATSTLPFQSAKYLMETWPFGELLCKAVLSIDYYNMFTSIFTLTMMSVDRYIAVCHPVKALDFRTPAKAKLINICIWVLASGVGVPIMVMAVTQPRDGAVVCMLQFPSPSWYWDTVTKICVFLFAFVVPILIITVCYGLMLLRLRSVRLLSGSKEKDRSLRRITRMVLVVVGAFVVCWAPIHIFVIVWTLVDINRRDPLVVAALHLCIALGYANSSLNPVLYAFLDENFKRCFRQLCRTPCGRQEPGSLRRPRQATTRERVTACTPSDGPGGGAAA

[5] = molecular target: Kappa-type opioid receptor (Cavia porcellus) (UniProt P41144); assay: Displacement of [3H]U69593 from kappa opioid receptor in guinea pig brain; parameters: concentration or dose not given beside the values; summary of the method: as §1
Chain of Kappa-type opioid receptor (Cavia porcellus) (P41144 whole entry): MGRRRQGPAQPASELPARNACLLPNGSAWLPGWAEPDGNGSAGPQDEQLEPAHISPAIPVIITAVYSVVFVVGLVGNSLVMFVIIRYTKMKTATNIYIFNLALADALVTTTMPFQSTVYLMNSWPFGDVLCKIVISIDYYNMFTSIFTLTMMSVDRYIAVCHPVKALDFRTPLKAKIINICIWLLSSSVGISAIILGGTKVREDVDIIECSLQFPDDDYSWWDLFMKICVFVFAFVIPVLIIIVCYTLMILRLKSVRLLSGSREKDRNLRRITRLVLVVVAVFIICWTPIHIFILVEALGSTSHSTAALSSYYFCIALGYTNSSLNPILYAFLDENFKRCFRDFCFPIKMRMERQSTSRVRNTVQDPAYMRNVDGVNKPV

[6] = molecular target: T1, Sigma non-opioid intracellular receptor 1; assay: Displacement of [3H]pentazocine from sigma1 receptor in guinea pig membrane; assay type: cell membranes
[7] = molecular target: T1, Sigma non-opioid intracellular receptor 1; assay: Displacement of [3H]pentazocine from sigma1 receptor in guinea pig membrane in presence of phenytoin; assay type: cell membranes
Summary of the method: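 [3H](+)-pentazocine sigma1 binding run as the standard assay, but with phenytoin in 0.15 M NaOH vehicle added to every tube; parallel controls received NaOH only. Trials performed in duplicate, 3–5 trials; ratio of IC50 with versus without phenytoin used for agonist/antagonist profiling.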

D(2) dopamine receptor = D(2) dopamine receptor (Homo sapiens, UniProt P14416); assay: Binding affinity to dopamine D2 receptor
Chain of D(2) dopamine receptor (P14416 whole entry): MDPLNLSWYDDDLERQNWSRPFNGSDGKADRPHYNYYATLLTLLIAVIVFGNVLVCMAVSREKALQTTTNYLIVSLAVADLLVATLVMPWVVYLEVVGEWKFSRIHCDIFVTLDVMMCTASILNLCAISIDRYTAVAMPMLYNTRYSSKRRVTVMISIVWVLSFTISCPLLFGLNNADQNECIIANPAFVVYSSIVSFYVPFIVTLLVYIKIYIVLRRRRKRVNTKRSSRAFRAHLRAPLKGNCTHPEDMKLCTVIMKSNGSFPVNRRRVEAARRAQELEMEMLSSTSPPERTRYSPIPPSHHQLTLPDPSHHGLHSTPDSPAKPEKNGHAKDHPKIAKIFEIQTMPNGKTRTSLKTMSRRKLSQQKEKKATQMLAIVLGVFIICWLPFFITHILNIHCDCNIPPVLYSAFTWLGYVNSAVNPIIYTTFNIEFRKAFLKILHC

[8] = molecular target: T2, 5-hydroxytryptamine receptor 1A (Homo sapiens, UniProt P08908); assay: Binding affinity to 5HT1A receptor
T2 sequence (P08908 whole entry): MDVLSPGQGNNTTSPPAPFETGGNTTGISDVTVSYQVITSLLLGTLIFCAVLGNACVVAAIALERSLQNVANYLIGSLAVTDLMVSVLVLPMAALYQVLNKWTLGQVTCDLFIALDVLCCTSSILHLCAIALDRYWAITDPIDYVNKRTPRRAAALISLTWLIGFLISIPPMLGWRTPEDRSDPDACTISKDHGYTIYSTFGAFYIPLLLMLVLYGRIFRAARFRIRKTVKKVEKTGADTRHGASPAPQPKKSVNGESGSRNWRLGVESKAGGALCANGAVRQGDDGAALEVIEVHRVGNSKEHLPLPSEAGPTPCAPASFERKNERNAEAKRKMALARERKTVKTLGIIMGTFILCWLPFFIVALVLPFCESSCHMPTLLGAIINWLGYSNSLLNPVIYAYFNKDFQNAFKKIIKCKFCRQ

[9] = Binding affinity to sigma receptor
[10] = molecular target: Sigma non-opioid intracellular receptor 1 (Cavia porcellus) (UniProt Q60492); assay: Ratio of IC50 for sigma1 receptor in absence of phenytoin to in presence of phenytoin in guinea pig membrane; assay type: cell membranes
Chain of Sigma non-opioid intracellular receptor 1 (Cavia porcellus) (Q60492 whole entry): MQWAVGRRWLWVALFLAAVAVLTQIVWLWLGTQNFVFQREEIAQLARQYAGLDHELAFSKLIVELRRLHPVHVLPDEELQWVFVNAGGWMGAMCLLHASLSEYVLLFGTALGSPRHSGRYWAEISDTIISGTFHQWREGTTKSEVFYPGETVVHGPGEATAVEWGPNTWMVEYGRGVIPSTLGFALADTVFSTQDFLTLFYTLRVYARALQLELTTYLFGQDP
Summary of the method: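 Sigma1 competition binding against [3H](+)-pentazocine in guinea pig brain homogenates, with phenytoin in 0.15 M NaOH vehicle added to every tube, alongside controls given only 0.15 M NaOH. Incubation medium was pH 7.44 at 37 °C with the NaOH additions. Ratio is IC50 without phenytoin over IC50 with it. Run in duplicate, repeated 3–6 times.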

T1 sequence (Q60492 whole entry): as above

| SMILES | pKi [1] | pKi [2] | Activity [3] [%] | Ratio Ki (Cavia porcellus) | Activity [4] [%] | Activity [5] [%] | pIC50 [6] | pIC50 [7] | pIC50 (D(2) dopamine receptor) | pIC50 [8] | pIC50 [9] | Ratio IC50 [10] |
| --- | --- | --- | --- | --- | --- | --- | --- | --- | --- | --- | --- | --- |
| O=[N+]([O-])c1cccc(CN2CCN(CCCc3ccccc3)CC2)c1 | 9.03 | 8.80 | < 5 | 1.7 | < 5 | < 5 | – | – | – | – | – | – |
| COc1ccc2c(c1)[C@]13CCCC[C@@H]1[C@H](C2)N(C)CC3 [DEXTROMETHORPHAN] | – | – | – | – | – | – | 6.63 | 7.82 | – | – | – | – |
| O=[N+]([O-])c1ccccc1CN1CCN(CCCc2ccccc2)CC1 | 8.55 | 8.42 | < 5 | 1.4 | < 5 | < 5 | – | – | – | – | – | – |
| COc1cccc(CN2CCN(CCCc3ccccc3)CC2)c1 | 9.06 | 7.85 | < 5 | 16.3 | < 5 | < 5 | – | – | – | – | – | – |
| Fc1cccc(CN2CCN(CCCc3ccccc3)CC2)c1 | 8.87 | 7.86 | < 5 | 10.2 | < 5 | < 5 | – | – | – | – | – | – |
| Cc1ccc(CN2CCN(CCCc3ccccc3)CC2)cc1 | 8.93 | 7.76 | < 5 | 15 | < 5 | < 5 | – | – | – | – | – | – |
| O=[N+]([O-])c1ccc(CN2CCN(CCCc3ccccc3)CC2)cc1 | 9.43 | 8.48 | < 5 | 8.9 | < 5 | < 5 | – | – | – | – | – | – |
| COc1ccc(CCN2CCN(CCCc3ccccc3)CC2)cc1OC [[11C]SA4503] | – | 7.05 | – | – | – | – | – | – | – | – | – | – |
| Ic1cccc(CN2CCN(CCCc3ccccc3)CC2)c1 | 9.41 | 8.99 | < 5 | 2.6 | < 5 | < 5 | – | – | – | – | – | – |
| c1ccc(CCCN2CCN(Cc3ccccc3)CC2)cc1 | 9.18 | 7.46 | < 5 | 52 | < 5 | < 5 | 8.83 | 8.72 | < 7.00 | < 7.00 | 7.70 | 0.8 |
| COc1ccc(CN2CCN(CCCc3ccccc3)CC2)cc1 | 9.12 | 7.48 | < 5 | 43.2 | < 5 | < 5 | – | – | – | – | – | – |
| Brc1ccccc1CN1CCN(CCCc2ccccc2)CC1 | 9.22 | 8.39 | < 5 | 6.9 | < 5 | < 5 | – | – | – | – | – | – |
